Laboratory results reported in paper PMC8521312 (The EMBO Journal, 2021).
“Also recorded” adds a separate entry of the source.

Experiments:
[1] = tested on: nucleolin-Kif5a motor complex; details: ref Perry et al, 2016, cited from earlier work
[2] = tested on: axonal Inpp5f mRNA; assay: FISH of axonal Inpp5f mRNA in DRG neurons; format: cell-based, rat; details: 10 µM AS1411 or control aptamer, 48 h, replated 18 h; n = 11–19 cells per sample; P < 0.05
[3] = tested on: AS1411 DNA aptamer; assay: ELISA assay for AS1411-binding peptides; details: 0.04 μM aptamer, PBS, 1 h, room temperature, n = 3 technical replicates
Procedure, shortened: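 Streptavidin-coated wells were washed in PBS-T, loaded with 0.025 μM biotinylated peptide for 1 h at room temperature, and blocked with 1% BSA/PBS for 30 min at 37°C. DIG-labelled aptamer or control aptamer was added, then HRP anti-DIG (1/2,000 in 1% BSA-PBS, 30 min, 37°C). TMB substrate was read by absorbance at […]. PBS-T washes were done between steps.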

[4] = tested on: nucleolin mRNA and protein; assay: Nucleolin knockdown in DRG neurons; format: cell-based, rat; details: siRNA targeting 3′UTR of nucleolin mRNA, 50 nM printed for control siRNAs; 96 h
Procedure, shortened: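 Three hours after plating, neurons were transfected with control siRNA (50 nM as printed) or either of two siRNAs against the nucleolin 3′UTR using a lipid transfection reagent. Cultures were fixed 96 h later for FISH/immunofluorescence. Sister cultures gave mRNA by RT-ddPCR and protein by immunoblot (milk block, HRP secondary 1:10,000, ECL).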

[5] = tested on: DRG neurons; assay: Hypotonic challenge; format: cell-based, mouse; details: ddH2O, 17–24 cells per sample, three biological repeats
[6] = tested on: HEK-293 cells; assay: Hypotonic challenge; format: cell-based, human; details: ddH2O, n = 24 cells per sample, p < 0.05, p < 0.01

## GGTGGTGGTGGTTGTGGTGGTGGTGG [AS1411]
[1]; AS1411 perturbation of kinesin–nucleolin interactions
  axonal growth: accelerated axonal growth
[1]
  association of nucleolin with Kif5a motor complex: reduced; also recorded: perturbs the association of nucleolin with the Kif5a motor complex
  nucleolin localization to axons: perturbs nucleolin localization to axons
[2]
  axonal Inpp5f mRNA (FISH): significant reduction in axonal Inpp5f mRNA
[3]
  binding of aptamer to GAR-derived peptides of 22–28 residues: showed binding

## siRNA 1: GUUGAAUGACAGAGCCUUUUU; siRNA 2: GGACAUUCCAAGACAGUAAUU
[4]
  endogenous nucleolin mRNA and protein: significantly reduced

B1: Ncl ΔGAR: HA-Dendra2-nucleolin with a GAR domain deletion (protein)
chain: MVKLAKAGKTHGEAKKMAPPPKEVEEDSEDEEMSEDEDDSSGEEEVVIPQKKGKKATTTPAKKVVVSQTKKAAVPTPAKKAAVTPGKKAVATPAKKNITPAKVIPTPGKKGAAQAKALVPTPGKKGAATPAKGAKNGKNAKKEDSDEDEDEEDEDDSDEDEDDEEEDEFEPPIVKGVKPAKAAPAAPASEDEEDDEDEDDEEDDDEEEEDDSEEEVMEITTAKGKKTPAKVVPMKAKSVAEEEDDEEEDEDDEDEDDEEEDDEDDDEEEEEEEPVKAAPGKRKKEMTKQKEAPEAKKQKVEGSEPTTPFNLFIGNLNPNKSVNELKFAISELFAKNDLAVVDVRTGTNRKFGYVDFESAEDLEKALELTGLKVFGNEIKLEKPKGRDSKKVRAARTLLAKNLSFNITEDELKEVFEDAMEIRLVSQDGKSKGIAYIEFKSEADAEKNLEEKQGAEIDGRSVSLYYTGEKGQRQERTGKTSTWSGESKTLVLSNLSYSATKETLEEVFEKATFIKVPQNPHGKPKGYAFIEFASFEDAKEALNSCNKMEIEGRTIRLELQGSNSRSQPSKTLFVKGLSEDTTEETLKESFEGSVRARIVTDRETGSSKGFGFVDFNSEEDAKAAKEAMEDGEIDGNKVTLDWAKPKKPQGKKTKFE
modifications: left off: HA, N-terminal, kept | Dendra2, N-terminal, kept
[5]
  reduction of nucleolar signal on hypotonic challenge, FL vs ΔGAR: no difference between full‐length and ΔGAR mutant nucleolin
[6]
  reduction of nucleolar signal on hypotonic challenge, FL vs ΔGAR: Significant differences between full‐length and GAR deletion nucleolin
